Assay results gathered from unrelated publications.
Each line is one published result; the experiments were not run side by side.
ADORA3: Adenosine receptor A3 (ADORA3, Homo sapiens, UniProt P0DMS8)
ELANE: Neutrophil elastase (ELANE, Homo sapiens, UniProt P08246)
BRAF V600E: Serine/threonine-protein kinase B-raf (BRAF, Homo sapiens, UniProt P15056, V600E)
DRD2: D(2) dopamine receptor (DRD2, Homo sapiens, UniProt P14416)
Blk: Tyrosine-protein kinase Blk (Blk, Mus musculus, UniProt P16277)
NPY1R: Neuropeptide Y receptor type 1 (NPY1R, Homo sapiens, UniProt P25929)
PARP16: Protein mono-ADP-ribosyltransferase PARP16 (PARP16, Homo sapiens, UniProt Q8N5Y8)

SMILES | target | assay | conditions | inhibition [%]
CC(C)CN1CCCn2c1nc1c2c(=O)n(C)c(=O)n1C | ADORA3 | ligand displacement, radioligand | 10 µM, cell membranes | 18
CC(=O)c1nn(CC(=O)N2C[C@H](F)C[C@H]2C(=O)Nc2cccc(Br)n2)c2ccc(-c3cnc(C)nc3)cc12 | ELANE | enzyme activity, inhibitor | 10 µM | 0.7
CCN(CC)c1ccc(C2Nc3ccc(C(=O)c4ccccc4)cc3NC3=C2C(=O)CC(C)(C)C3)cc1 (stereo not drawn) | 5-hydroxytryptamine receptor 1E (HTR1E, Homo sapiens, UniProt P28566) | ligand displacement, radioligand | 10 µM | 5
Cc1ccc(C(CS(=O)(=O)c2ccccc2)=NNC2=NC(=O)C(=NNc3ccccc3)S2)cc1 | BRAF V600E | enzyme activity, inhibitor, ATP luminescence | 10 µM | 89
C=CN1CCCn2c1nc1c2c(=O)n(C)c(=O)n1C | ADORA3 | ligand displacement, radioligand | 10 µM, cell membranes | 11
C[C@@]1(c2cccc(Nc3ccc(C4CC4)nc3)c2Cl)CC(=O)N(C2CCOCC2)C(=N)N1 | Beta-secretase 1 (BACE1, Homo sapiens, UniProt P56817) | enzyme activity, inhibitor, FRET | 10 µM | 52
NS(=O)(=O)c1ccc(CCNCc2cccc3ccccc23)cc1 | DRD2 | enzyme activity, inhibitor | 10 µM | 42.2
CCN(CC)CCNC(=O)c1c(C)[nH]c(/C=C2\C(=O)Nc3ccc(F)cc32)c1C | Blk | enzyme activity, inhibitor | 10 µM | 83
CCOc1ccc(N2C(=O)CC(NCCc3ccccc3Cl)C2=O)cc1 (stereo not drawn) | DRD2 | enzyme activity, inhibitor | 10 µM | 42.5
CCCN1CCCn2c1nc1c2c(=O)n(C)c(=O)n1C | ADORA3 | ligand displacement, radioligand | 10 µM, cell membranes | 10
Cc1ccc(C(CS(=O)(=O)c2ccccc2)=NNC2=NC(=O)C(=NNc3ccc([N+](=O)[O-])cc3)S2)cc1 | BRAF V600E | enzyme activity, inhibitor, ATP luminescence | 0.1 µM | 49
Cc1ccc(CNC(=O)[C@H](CCc2ccccc2)NC(=O)[C@H](CCc2ccccc2)NC(=O)[C@H](CCc2ccccc2)NC(=O)c2cnc(C)cn2)cc1 | ELANE | enzyme activity, inhibitor | 100 µM | -8
Cc1ccc(Nc2nccc(N(C)c3ccc4c(C)n(C)nc4c3)n2)cc1S(N)(=O)=O | Dual specificity mitogen-activated protein kinase kinase 4 (Map2k4, Mus musculus, UniProt P47809) | enzyme activity, inhibitor | 10 µM | 63
O=C(Nc1ccc(S(=O)(=O)N2CCC(Cl)CC2)cc1)c1ccc([N+](=O)[O-])o1 | ADORA3 | ligand displacement, radioligand | 10 µM | 6
COc1ccc(-c2ccc(CNCC(O)c3ccccc3)o2)cc1Cl (stereo not drawn) | DRD2 | enzyme activity, inhibitor | 10 µM | 46
Oc1cccc(Nc2nc(-c3ccc(F)cc3F)cs2)c1 | NPY1R | cell-free assay | 10 µM | -16.2
[N-]=[N+]=N[C@@H](CC(=O)NO)Cc1ccc2ccccc2c1 | Endoplasmic reticulum aminopeptidase 2 (ERAP2, Homo sapiens, UniProt Q6P179) | enzyme activity, inhibitor, fluorescence | 300 µM | 24
Cc1ccc(N=Nc2sc(NN=C(CS(=O)(=O)c3ccccc3)c3ccc(C)cc3)nc2C)cc1 | BRAF V600E | enzyme activity, inhibitor, ATP luminescence | 0.1 µM | 48
O=C(c1cccc(Cl)c1)N1CCN(CCNc2cc(=O)oc3ccccc23)CC1 | DRD2 | enzyme activity, inhibitor | 10 µM | -1.9
CCCCN1CCCn2c1nc1c2c(=O)n(C)c(=O)n1C | ADORA3 | ligand displacement, radioligand | 10 µM, cell membranes | 12
C=CCn1c(SCC(=O)NC2=NN(c3ccccc3)C(=O)C2)nnc1-c1cccs1 | DRD2 | enzyme activity, inhibitor | 10 µM | -12.8
COc1cc2c(cc1OC)-c1nnnn1CCC2 | PARP16 | enzyme activity, inhibitor | 10 µM | 83
O=C(c1ccc(Cl)cc1)N(Cc1ccccc1)C1CCCCC1 | NPY1R | cell-free assay | 10 µM | -13.6

SMILES | target | assay | conditions | inhibition [%]
CC(=O)N[C@H]1CSSC[C@@H](C(=O)N[C@@H](Cc2c[nH]c3ccccc23)C(N)=O)NC(=O)[C@@H](Cc2ccccc2)NC(=O)[C@H](CCCNC(=N)N)NC1=O | Melanocortin receptor 3 (MC3R, Homo sapiens, UniProt P41968) | ligand displacement, radioligand | 10 µM, 40 min | 45
Cc1ccc(C(CS(=O)(=O)c2ccccc2)=NNC2=NC(=O)C(=NNc3ccc(Cl)cc3)S2)cc1 | BRAF V600E | enzyme activity, inhibitor, ATP luminescence | 0.1 µM | 46
O=C1CCCc2c(O)cccc2N1 | PARP16 | enzyme activity, inhibitor | 10 µM | 0
CCCCCN1CCCn2c1nc1c2c(=O)n(C)c(=O)n1C | ADORA3 | ligand displacement, radioligand | 10 µM, cell membranes | 21
Cc1ccc(C(CS(=O)(=O)c2ccccc2)=NNC(N)=S)cc1 | BRAF V600E | enzyme activity, inhibitor, ATP luminescence | 0.1 µM | 46
CCOCCNC(=O)NC12CC3CC(CC(C3)C1)C2 | ephB (Mycobacterium tuberculosis, UniProt I6YC03) | enzyme activity, inhibitor | 10 nM | 8.7
C#CCN1CCCn2c1nc1c2c(=O)n(C)c(=O)n1C | ADORA3 | ligand displacement, radioligand | 10 µM, cell membranes | 11
O=C(CCN1CCC(O)(c2ccc(F)cc2)C1)c1ccc2c(c1)OCCO2 (stereo not drawn) | DRD2 | enzyme activity, inhibitor | 10 µM | 41.3
Cn1cnc(Br)c1C1=CN(c2ncnc3[nH]cnc23)CCS1 | Serine/threonine-protein kinase Nek5 (NEK5, Homo sapiens, UniProt Q6P3R8) | enzyme activity, inhibitor, radiometric | 50 nM | 18.7
COc1cc(NC(C)=O)c(Cl)cc1C(=O)Nc1nccs1 | NPY1R | cell-free assay | 10 µM | 6
NC(=S)NN=C(CS(=O)(=O)c1ccccc1)c1ccc(F)cc1 | BRAF V600E | enzyme activity, inhibitor, ATP luminescence | 10 nM | 34
OC(CNCc1cccc(Oc2nnnn2-c2ccccc2)c1)c1ccccc1 (stereo not drawn) | DRD2 | enzyme activity, inhibitor | 10 µM | 35.6
COc1ccc(-c2csc(NN=C(CS(=O)(=O)c3ccccc3)c3ccc(F)cc3)n2)cc1 | BRAF V600E | enzyme activity, inhibitor, ATP luminescence | 0.1 µM | 51
O=C1C2CCCN2C(=O)N1CCCCN1CCN(c2cccc(C(F)(F)F)c2)CC1 (stereo not drawn) | DRD2 | enzyme activity, inhibitor | 10 µM | 10
CS(=O)(=O)Nc1cccc(-c2csc(NC(=O)CSc3nc4nccnc4c(=O)n3CCc3ccccc3)n2)c1 | Phosphatidylinositol 4-kinase type 2-alpha (PI4K2A, Homo sapiens, UniProt Q9BTU6) | enzyme activity, inhibitor | 10 µM | 0
Cc1ccc(C(CS(=O)(=O)c2ccccc2)=NN=C2N=C(c3ccc(Br)cc3)CS2)cc1 | BRAF V600E | enzyme activity, inhibitor, ATP luminescence | 10 nM | 43
CN1CCCn2c1nc1c2c(=O)n(C)c(=O)n1C | ADORA3 | ligand displacement, radioligand | 10 µM, cell membranes | 3
CNCc1ccc(-c2cc(-c3nc(-c4ccc(S(=O)(=O)C(C)C)cc4)cnc3N)on2)cc1 | Blk | enzyme activity, inhibitor | 2 µM | 36
O=C1N=C(N2CCCCN2)S/C1=C\c1ccc(F)cc1O | NPY1R | ligand displacement, radioligand | 10 µM | < 10
O=C(c1ccc(F)cc1)N(Cc1ccccc1)C1CCCCC1 | ADORA3 | cell-free assay | 10 µM | 4
CNC(=O)c1cc(Oc2ccc(NC(=O)Nc3ccc(Cl)c(C(F)(F)F)c3)cc2)ccn1 | Blk | enzyme activity, inhibitor | 10 µM | 51
CC(C)N1CCCn2c1nc1c2c(=O)n(C)c(=O)n1C | ADORA3 | ligand displacement, radioligand | 10 µM, cell membranes | 8
